Activity calls are given as the source filed them.
How the values were obtained:
NCI-H526 [1] = assay: Inhibition of HSP70-mediated antiapoptotic activity in human NCI-H526 cells assessed as induction of caspase-3 cleavage after 24 hrs by Western blot analysis; type: cell-based
Method in brief: (§1)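 NCI-H526 cells were treated for 24 h. PARP and caspase-3 cleavage were read by western blot of lysates in Tris/NaCl/NP-40 buffer. Apaf-1 complexes were immunoprecipitated with Apaf-1 antibody, using control IgG, then blotted.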

SK-BR-3 [2] = assay: Inhibition of HSP70-mediated antiapoptotic activity in human SKBR3 cells assessed as release of Apaf-1 from chaperon complex after 24 hrs by Western blot analysis; type: cell-based
Method in brief: (§2)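 SKBr3 cells were treated for 24 h. Lysates were probed by western blot for caspase-3 and PARP cleavage. Apaf-1 complexes were pulled down with Apaf-1 antibody (with control IgG) and immunoblotted.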

SK-BR-3 [3] = assay: Inhibition of HSP70-mediated antiapoptotic activity in human SKBR3 cells assessed as induction of PARP cleavage after 24 hrs by Western blot analysis; type: cell-based; method in brief: as §2
NCI-H526 [4] = assay: Inhibition of HSP70-mediated antiapoptotic activity in human NCI-H526 cells assessed as release of Apaf-1 from chaperon complex after 24 hrs by Western blot analysis; type: cell-based; method in brief: as §1
[5] = target: Heat shock protein HSP 90-beta (Homo sapiens) (UniProt P08238); assay: Inhibition of HSP90-mediated antiapoptotic activity in human MCF7 cells assessed as induction of caspase-9 cleavage at 50 uM after 24 hrs by Western blot analysis; type: cell-based
Heat shock protein HSP 90-beta (Homo sapiens), sequence (P08238 whole entry): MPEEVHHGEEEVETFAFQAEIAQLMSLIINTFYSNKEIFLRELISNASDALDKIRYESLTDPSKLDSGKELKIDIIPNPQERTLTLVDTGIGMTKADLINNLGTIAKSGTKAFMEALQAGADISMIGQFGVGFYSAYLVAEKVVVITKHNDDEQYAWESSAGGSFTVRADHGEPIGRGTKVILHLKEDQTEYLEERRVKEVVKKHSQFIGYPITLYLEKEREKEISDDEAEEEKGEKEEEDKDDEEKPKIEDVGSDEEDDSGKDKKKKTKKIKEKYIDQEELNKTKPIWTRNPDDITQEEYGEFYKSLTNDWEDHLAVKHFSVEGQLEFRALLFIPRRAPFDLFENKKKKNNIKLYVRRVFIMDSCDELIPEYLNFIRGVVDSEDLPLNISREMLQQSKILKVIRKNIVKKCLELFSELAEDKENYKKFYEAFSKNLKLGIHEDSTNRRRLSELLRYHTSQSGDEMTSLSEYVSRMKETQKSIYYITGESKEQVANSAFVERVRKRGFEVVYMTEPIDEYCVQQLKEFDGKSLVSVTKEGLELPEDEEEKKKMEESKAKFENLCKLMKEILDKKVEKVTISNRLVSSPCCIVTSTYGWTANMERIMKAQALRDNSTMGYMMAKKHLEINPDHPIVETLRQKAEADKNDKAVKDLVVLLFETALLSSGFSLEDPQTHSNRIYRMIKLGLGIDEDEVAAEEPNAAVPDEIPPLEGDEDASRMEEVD

NCI-H526 [6] = assay: Inhibition of HSP70-mediated antiapoptotic activity in human NCI-H526 cells assessed as induction of PARP cleavage after 24 hrs by Western blot analysis; type: cell-based; method in brief: as §1
SK-BR-3 [7] = assay: Inhibition of HSP70-mediated antiapoptotic activity in human SKBR3 cells assessed as induction of caspase-3 cleavage after 24 hrs by Western blot analysis; type: cell-based; method in brief: as §2
[8] = target: Heat shock protein HSP 90-beta (Homo sapiens) (UniProt P08238); assay: Inhibition of HSP90-mediated antiapoptotic activity in human NCI-H526 cells assessed as reduction in BAD phosphorylation at 50 uM after 24 hrs by Western blot analysis; type: cell-based
SK-BR-3 [9] = assay: Inhibition of HSP70-mediated antiapoptotic activity in human SKBR3 cells assessed as induction of cell growth arrest after 72 hrs by propidium iodide staining-based flow cytometry
[10] = target: Heat shock protein HSP 90-beta (Homo sapiens) (UniProt P08238); assay: Inhibition of HSP90-mediated antiapoptotic activity in human MCF7 cells assessed as induction of PARP cleavage at 50 uM after 24 hrs by Western blot analysis; type: cell-based
[11] = target: Heat shock protein HSP 90-beta (Homo sapiens) (UniProt P08238); assay: Inhibition of HSP90-mediated antiapoptotic activity in human NCI-H526 cells assessed as induction of Akt degradation at 50 uM after 24 hrs by Western blot analysis; type: cell-based
SK-BR-3 [12] = assay: Inhibition of HSP70-mediated antiapoptotic activity in human SKBR3 cells assessed as increase in caspase-3 activity after 24 hrs by Western blot analysis; type: cell-based
[13] = target: Heat shock protein HSP 90-beta (Homo sapiens) (UniProt P08238); assay: Inhibition of HSP90-mediated antiapoptotic activity in human SKBR3 cells assessed as induction of cell growth arrest at 50 uM after 24 hrs by propidium iodide staining-based flow cytometry; conditions: SK-BR-3
[14] = target: Heat shock protein HSP 90-beta (Homo sapiens) (UniProt P08238); assay: Inhibition of HSP90-mediated antiapoptotic activity in human SKBR3 cells assessed as induction of PARP cleavage at 50 uM after 24 hrs by Western blot analysis; type: cell-based; conditions: SK-BR-3
Method in brief: (§3)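 SKBr3 cells at 60–70% confluence were exposed to drug or DMSO vehicle. Lysis was in 50 mM Tris pH 7.4, 150 mM NaCl, 1% NP-40, with protein measured by BCA. Lysates of 20–100 µg were run on SDS-PAGE, blotted to nitrocellulose, probed with primary antibodies and detected with a peroxidase-conjugated secondary (1:5,000). Loading was checked with β-actin or PI(3)K p85.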

[15] = target: Heat shock protein HSP 90-beta (Homo sapiens) (UniProt P08238); assay: Inhibition of HSP90-mediated antiapoptotic activity in human MCF7 cells assessed as induction of cell growth arrest at 50 uM after 24 hrs by propidium iodide staining-based flow cytometry
[16] = target: Heat shock protein HSP 90-beta (Homo sapiens) (UniProt P08238); assay: Inhibition of HSP90-mediated antiapoptotic activity in human MCF7 cells assessed as induction of caspase-3 cleavage at 50 uM after 24 hrs by Western blot analysis; type: cell-based
[17] = target: Heat shock protein HSP 90-beta (Homo sapiens) (UniProt P08238); assay: Inhibition of HSP90-mediated antiapoptotic activity in human SKBR3 cells assessed as induction of caspase-3 cleavage at 400 uM after 24 hrs by Western blot analysis; type: cell-based; conditions: SK-BR-3; method in brief: as §3
[18] = target: Heat shock protein HSP 90-beta (Homo sapiens) (UniProt P08238); assay: Inhibition of HSP90-mediated proliferation of human NCI-H146 cells at 1 to 3 uM after 72 to 96 hrs by sulforhodamine B assay; type: cell-based
[19] = target: Heat shock protein HSP 90-beta (Homo sapiens) (UniProt P08238); assay: Binding affinity to HSP90 in human NCI-H69 cells after 24 hrs by fluorescence polarization assay
[20] = target: Heat shock protein HSP 90-beta (Homo sapiens) (UniProt P08238); assay: Binding affinity to HSP90 in human NCI-N417 cells after 24 hrs by fluorescence polarization assay; type: cell-based; conditions: NCI-H417
[21] = target: Heat shock protein HSP 90-beta (Homo sapiens) (UniProt P08238); assay: Inhibition of HSP90-mediated proliferation of human SKBR3cells after 72 hrs by sulforhodamine B assay
[22] = target: Heat shock protein HSP 90-beta (Homo sapiens) (UniProt P08238); assay: Binding affinity to HSP90 in human SKBR3 cells after 24 hrs by fluorescence polarization assay; conditions: SK-BR-3
[23] = target: Heat shock protein HSP 90-beta (Homo sapiens) (UniProt P08238); assay: Inhibition of HSP90-mediated proliferation of human NCI-H526 cells at 1 to 3 uM after 72 to 96 hrs by sulforhodamine B assay; type: cell-based
[24] = target: Heat shock protein HSP 90-beta (Homo sapiens) (UniProt P08238); assay: Inhibition of HSP90-mediated proliferation of human NCI-N417 cells at 1 to 3 uM after 72 to 96 hrs by sulforhodamine B assay; type: cell-based; conditions: NCI-H417
[25] = target: Heat shock protein HSP 90-beta (Homo sapiens) (UniProt P08238); assay: Binding affinity to HSP90 in human NCI-H510 cells after 24 hrs by fluorescence polarization assay; type: cell-based
[26] = target: Heat shock protein HSP 90-beta (Homo sapiens) (UniProt P08238); assay: Inhibition of HSP90-mediated proliferation of human NCI-H209 cells at 1 to 3 uM after 72 to 96 hrs by sulforhodamine B assay; type: cell-based
[27] = target: Heat shock protein HSP 90-beta (Homo sapiens) (UniProt P08238); assay: Inhibition of HSP90-mediated antiapoptotic activity in human SKI-AC3 cells assessed as induction of cell growth arrest at 10 after 96 hrs by propidium iodide staining-based flow cytometry
[28] = target: Heat shock protein HSP 90-beta (Homo sapiens) (UniProt P08238); assay: Inhibition of HSP90 in chemo-resistant human SKI-AC3 cells at 100 uM after 24 hrs by fluorescence polarization assay; type: cell-based
Method in brief: (§4)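 Competitive fluorescence polarization in lysates of H69AR, SKI-AC3 and WBA cells, prepared in HFB buffer pH 7.3 and normalized to Hsp90. Tracer was 3 nM Cy3B-geldanamycin, with incubation for 24 h at 4 °C. EC50 was defined as 50% tracer displacement.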

[29] = target: Heat shock protein HSP 90-beta (Homo sapiens) (UniProt P08238); assay: Inhibition of HSP90-mediated antiapoptotic activity in human NCI-H209 cells assessed as increase in apoptotic cell population at 0.2 to 1 uM after 96 hrs by FACS analysis relative to control; type: cell-based
[30] = target: Heat shock protein HSP 90-beta (Homo sapiens) (UniProt P08238); assay: Inhibition of HSP90-mediated antiapoptotic activity in human NCI-H526 cells assessed as increase in apoptotic cell population at 0.2 to 1 uM after 72 hrs by FACS analysis relative to control; type: cell-based
[31] = target: Heat shock protein HSP 90-beta (Homo sapiens) (UniProt P08238); assay: Inhibition of HSP90-mediated antiapoptotic activity in human NCI-H69 cells assessed as increase in apoptotic cell population at 0.2 to 1 uM after 72 hrs by FACS analysis relative to control; type: cell-based
[32] = target: Heat shock protein HSP 90-beta (Homo sapiens) (UniProt P08238); assay: Binding affinity to HSP90 in human NCI-H187 cells after 24 hrs by fluorescence polarization assay
[33] = target: Heat shock protein HSP 90-beta (Homo sapiens) (UniProt P08238); assay: Binding affinity to HSP90 in human NCI-H209 cells after 24 hrs by fluorescence polarization assay; type: cell-based
[34] = target: Heat shock protein HSP 90-beta (Homo sapiens) (UniProt P08238); assay: Inhibition of HSP90-mediated antiapoptotic activity in human WBA cells assessed as induction of cell growth arrest at 10 after 96 hrs by propidium iodide staining-based flow cytometry
[35] = target: Heat shock protein HSP 90-beta (Homo sapiens) (UniProt P08238); assay: Binding affinity to HSP90 in human NCI-H146 cells after 24 hrs by fluorescence polarization assay; type: cell-based
[36] = target: Heat shock protein HSP 90-beta (Homo sapiens) (UniProt P08238); assay: Inhibition of HSP90-mediated antiapoptotic activity in human NCI-H187 cells assessed as increase in apoptotic cell population at 0.2 to 1 uM after 72 hrs by FACS analysis relative to control; type: cell-based
[37] = target: Heat shock protein HSP 90-beta (Homo sapiens) (UniProt P08238); assay: Inhibition of HSP90-mediated antiapoptotic activity in human H69AR cells assessed as induction of cell growth arrest at 10 after 96 hrs by propidium iodide staining-based flow cytometry
[38] = target: Heat shock protein HSP 90-beta (Homo sapiens) (UniProt P08238); assay: Inhibition of HSP90-mediated antiapoptotic activity in human NCI-H146 cells assessed as increase in apoptotic cell population at 0.2 to 1 uM after 96 hrs by FACS analysis relative to control; type: cell-based
[39] = target: Heat shock protein HSP 90-beta (Homo sapiens) (UniProt P08238); assay: Inhibition of HSP90-mediated proliferation of human NCI-H510 cells at 1 to 3 uM after 72 to 96 hrs by sulforhodamine B assay; type: cell-based
[40] = target: Heat shock protein HSP 90-beta (Homo sapiens) (UniProt P08238); assay: Inhibition of HSP90-mediated antiapoptotic activity in human NCI-H510 cells assessed as increase in apoptotic cell population at 0.2 to 1 uM after 96 hrs by FACS analysis relative to control; type: cell-based
[41] = target: Heat shock protein HSP 90-beta (Homo sapiens) (UniProt P08238); assay: Inhibition of HSP90 in chemo-resistant human H69AR cells at 100 uM after 24 hrs by fluorescence polarization assay; type: cell-based; method in brief: as §4
[42] = target: Heat shock protein HSP 90-beta (Homo sapiens) (UniProt P08238); assay: Inhibition of HSP90 in chemo-resistant human WBA cells at 100 uM after 24 hrs by fluorescence polarization assay; type: cell-based; method in brief: as §4
[43] = target: Heat shock protein HSP 90-beta (Homo sapiens) (UniProt P08238); assay: Inhibition of HSP90-mediated proliferation of human NCI-H69 cells at 1 to 3 uM after 72 to 96 hrs by sulforhodamine B assay; type: cell-based
[44] = target: Heat shock protein HSP 90-beta (Homo sapiens) (UniProt P08238); assay: Binding affinity to HSP90 in human NCI-H526 cells after 24 hrs by fluorescence polarization assay; type: cell-based
[45] = target: Heat shock protein HSP 90-beta (Homo sapiens) (UniProt P08238); assay: Inhibition of HSP90-mediated antiapoptotic activity in human NCI-N417 cells assessed as increase in apoptotic cell population at 0.2 to 1 uM after 96 hrs by FACS analysis relative to control; type: cell-based
[46] = target: Heat shock protein HSP 90-beta (Homo sapiens) (UniProt P08238); assay: Inhibition of HSP90-mediated proliferation of human NCI-H187 cells at 1 to 3 uM after 72 to 96 hrs by sulforhodamine B assay; type: cell-based

With `CCCCCCN(C(=O)CCCCCN1C(=O)NC(c2ccc(-c3ccccc3)cc2)C(C(=O)OCc2ccccc2)=C1C)C(C(=O)NCCCC)c1ccc(OCC(=O)OC)c(C(=O)OC)c1` (stereo unspecified) the inhibition (NCI-H526 [1]) was “inactive”, the inhibition (SK-BR-3 [2]) was “inactive” and the inhibition (SK-BR-3 [3]) was “Active”. The inhibition (NCI-H526 [4]) was “inactive”, the Activity [5] was “Active” and the inhibition (NCI-H526 [6]) was “inactive”. For the same molecule, the inhibition (SK-BR-3 [7]) was “Active”, the inhibition [8] was “Active” and the inhibition (SK-BR-3 [9]) was “Active”. The Activity [10] was “Active”, the Activity [11] was “Active” and the inhibition (SK-BR-3 [12]) was “Active”. For the same molecule, the Activity [13] was “Active”, the Activity [14] was “Active” and the Activity [15] was “Active”. The Activity [16] was “Active” and the Activity [17] was “Active”.

`C#CCCCn1c(Sc2cc3c(cc2Br)OCO3)nc2c(N)ncnc21` was tested, and the inhibition [18] was 50%, the Activity [19] was “Active” and the Activity [20] was “Active”. The inhibition [21] was “Active”, the Activity [22] was “Active” and the inhibition [23] was 50%. For the same molecule, the inhibition [24] was 50%, the Activity [25] was “Active” and the inhibition [26] was 50%. For the same molecule, the Activity [27] was “Active”, the inhibition [28] was “Active” and the fold change (FC) [29] was 2. The fold change (FC) [30] was 2, the fold change (FC) [31] was 2 and the Activity [32] was “Active”. The Activity [33] was “Active”, the Activity [34] was “Active” and the Activity [35] was “Active”. The fold change (FC) [36] was 2, the Activity [37] was “Active” and the fold change (FC) [38] was 2. The inhibition [39] was 50%, the fold change (FC) [40] was 2 and the inhibition [41] was “Active”. For the same molecule, the inhibition [42] was “Active”, the inhibition [43] was 50% and the Activity [44] was “Active”. The fold change (FC) [45] was 2 and the inhibition [46] was 50%.

Source: ChEMBL document CHEMBL1240328, “Selective compounds define Hsp90 as a major inhibitor of apoptosis in small-cell lung cancer” (Nat Chem Biol, 2007)
